The list is not random: actives were taken first. Their share in the collection is about 3.7%.
Kir21 inh: blocks the mouse Kir2.1 inward-rectifier potassium channel. P35561. HEK293-Kir2.1, FluxOR thallium flux fluorescence; hits give low values. B-score at 10 µM. actives 0.85% (n = 310,000). AID 1672;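 active means fluorescence ratio B-score at or below minus 3 SD of library scores, with starting-brightness B-score within 2 SD, cut at about -4.2 in these data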;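 further: channel flux triggered by added potassium and thallium sulfate stimulus; B-score of peak minus minimum fluorescence over baseline after thallium stimulus; more negative B-score means stronger Kir2.1 block with less thallium influx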
KCNQ1 pot: human KCNQ1 channel potentiation or activation | actives 0.35% (n = 310,000) | CHO-K1 KCNQ1, thallium flux FluxOR fluorescence; hits give high values | B-score at 10 µM | AID 2648 | P51787;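 active means fluorescence ratio B-score, a plate-corrected score, at least three library SD, with initial intensity B-score within 5 SD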
Target sequence (P51787 whole entry, looked up): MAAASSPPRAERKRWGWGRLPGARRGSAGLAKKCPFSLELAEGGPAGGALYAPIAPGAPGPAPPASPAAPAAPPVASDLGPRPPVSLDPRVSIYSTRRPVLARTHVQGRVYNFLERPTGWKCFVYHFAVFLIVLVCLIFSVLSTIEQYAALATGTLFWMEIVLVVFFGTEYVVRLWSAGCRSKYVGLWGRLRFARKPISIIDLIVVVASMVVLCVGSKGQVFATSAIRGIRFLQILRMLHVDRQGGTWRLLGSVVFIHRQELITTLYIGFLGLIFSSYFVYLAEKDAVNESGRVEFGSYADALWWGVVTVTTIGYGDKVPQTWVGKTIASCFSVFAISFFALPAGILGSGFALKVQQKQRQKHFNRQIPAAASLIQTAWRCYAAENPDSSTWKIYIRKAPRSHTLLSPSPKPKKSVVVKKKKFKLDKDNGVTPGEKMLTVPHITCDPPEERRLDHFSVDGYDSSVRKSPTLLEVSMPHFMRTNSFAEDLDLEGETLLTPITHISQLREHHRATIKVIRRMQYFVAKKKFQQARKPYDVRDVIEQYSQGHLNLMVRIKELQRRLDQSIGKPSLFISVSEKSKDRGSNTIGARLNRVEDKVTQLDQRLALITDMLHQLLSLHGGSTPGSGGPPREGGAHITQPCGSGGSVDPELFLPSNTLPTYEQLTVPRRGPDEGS
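Schedule – 37 °C overnight plating, 90-min dark dye load, 20-min compound pretreatment · System – stable KCNQ1 CHO-K1 line · Probe or stimulus – thallium- and potassium-containing depolarizing buffer · Measured by – kinetic FluxOR fluorescence, 10 s baseline plus 110 s post-stimulus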
hERG rescue: compounds protecting human hERG from proarrhythmic drug block. activation (rescue from dofetilide block), less the hit threshold, % at 10 µM. AID 1511. Q12809. actives 0.51% (n = 310,000). CHO-hERG, FluxOR thallium flux, dofetilide IC70 present;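 active means activation above the mean of controls blocked by dofetilide plus 5 SD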;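 further: thallium influx through hERG after potassium depolarization seen as dye fluorescence rise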
KCNK3 inh: human KCNK3 channel inhibition, primary screen. O14649. CHO-KCNK3 thallium flux, FluxOR fluorescence; hits give low values. B-score at 10 µM. actives 0.84% (n = 340,000);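 active means B-score under library mean minus 4 SD, starting fluorescence ratio at most library mean plus 5 SD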;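 further: more negative B-score means stronger inhibition of thallium flux through KCNK3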
KCNK9 inh: human KCNK9 channel inhibition; B-score at 10 µM; actives 1.2% (n = 310,000); Q9NPC2; HEK293 KCNK9, FluxOR thallium flux fluorescence; hits give low values; AID 488922;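 active means ratio B-score over 3 SD below the library mean, with starting fluorescence within 5 SD of its mean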;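 further: negative B-score means less thallium flux so channel inhibition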
KCNQ1 block: inhibitors of human KCNQ1 potassium channel; CHO-K1 KCNQ1, FluxOR thallium flux fluorescence; hits give high values; B-score at 10 µM; actives 1.3% (n = 310,000); AID 2642;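 active means compounds whose thallium flux B-score, printed positive for inhibition, exceeds three library SD while starting fluorescence stays within three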;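 further: channel opened by potassium depolarization with thallium stimulus after 20 min compound exposure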
KCNQ1 inh valid: confirmation of human KCNQ1 potassium channel inhibitors. shares compounds with KCNQ1 block. KCNQ1 cell line, FluxOR thallium flux fluorescence. inhibition, % at 10 µM. actives 93% (n = 1,600);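 active means primary screen active, with duplicate mean exceeding buffer control mean plus 3 SD of buffer wells, cut at about 28% in these data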;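 further: 0% = buffer control ratio and 100% = XE991 inhibitor control ratio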
CHO KCNQ1 ctr: KCNQ1 inhibitor counter-screen hit in parental CHO cells. parental CHO-K1, FluxOR thallium flux fluorescence ratio; hits give low values; zero means no signal rise above baseline. fluorescence ratio (Tl flux) at 10 µM. shares compounds with KCNQ1 block. actives 21% (n = 1,600);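 active means mean of duplicate thallium-flux fluorescence ratios in parental host cells more than 5 SD below the buffer control mean, cut at about 0.38 in these data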;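 further: ratio is peak minus minimum fluorescence divided by baseline fluorescence; actives read low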
KCNQ1 ephys val: blocks human KCNQ1 current in automated patch clamp | KCNQ1-CHO cells | AID 624120 | calls only at 10 µM | actives 20% (n = 490) | shares compounds with KCNQ1 block;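 active means KCNQ1 current drop exceeding 3 SD of negative control wells, seen in both duplicate runs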;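 further: steady state current during a 2 s step from -80 to +40 mV; negative values mean current inhibition and positive values mean potentiation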
KCNQ2 spec: KCNQ1 inhibitor that also blocks rat KCNQ2 channel | shares compounds with KCNQ1 block | KCNQ2 cells, FluxOR thallium flux fluorescence | inhibition, % at 10 µM | actives 71% (n = 1,600) | AID 651746;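 active means mean percent inhibition of the KCNQ2 thallium signal more than 5 SD above the buffer-only control wells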;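 further: KCNQ2 expressed in CHO cells; 0% = buffer control wells and 100% = XE-991 inhibitor control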
KCNQ1-KCNE1 inh: KCNQ1 inhibitor that also blocks human KCNQ1/KCNE1 channel; actives 77% (n = 1,600); KCNQ1/KCNE1 cells, FluxOR thallium flux fluorescence; shares compounds with KCNQ1 block; inhibition, % at 10 µM;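 active means mean percent inhibition of duplicate wells above the buffer-only control mean plus 3 SD of those controls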;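 further: 0% = buffer only wells and 100% = XE-991 inhibitor control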
Numbers without * were called inactive; i = inactive; x = not tested or not shown; + = active, no number.

SMILES	Kir21 inh	KCNQ1 pot	hERG rescue	KCNK3 inh	KCNK9 inh	KCNQ1 block	KCNQ1 inh valid	CHO KCNQ1 ctr	KCNQ2 spec	KCNQ1-KCNE1 inh	others
CC1CCN(CCCNC(=O)c2ccc3c(=O)n(Cc4ccc(Cl)cc4)c(=S)[nH]c3c2)CC1	0.05	i	-44	i	i	7*	0	0.48	i	i
CCOC(=O)c1nc(NCc2ccccc2)c2ccccc2n1	-0.7	i	-2	i	i	i	x	x	x	x
Cc1csc(NC(=O)C(Cc2ccccc2)n2cccc2)n1 (centres undefined)	0.39	i	-18	i	i	13*	54*	0.45	62%*	86%*
CCC(C)Nc1nc(-c2cccc(OC)c2O)nc2ccccc12 (centres undefined)	0.89	i	-26	-12*	i	11*	125*	0.31*	i	139%*
CC(C)(C)C(=O)COC(=O)c1cc(-c2ccncc2)nc2ccccc12	-0.74	i	-18	i	i	7*	52*	0.42	92%*	48%*
N#Cc1ccc(NC(=O)Nc2cccc(C#N)c2)cc1	0.08	i	-26	i	i	7*	49*	0.49	i	i
O=C1c2ccc(Br)cc2C(=O)N1c1ccc(Cc2ccncc2)cc1	-1.3	i	-10	i	i	15*	140*	0.5	99%*	128%*	KCNQ1 ephys val=i
CN1CCN(S(=O)(=O)c2ccc3c(c2)NC(=O)CS3)CC1	-1.8	i	-1	i	i	i	x	x	x	x
COc1ccc(-c2ccnc(SCC(=O)c3ccc(OC)c(OC)c3)n2)cc1	-0.39	i	-5	i	i	i	x	x	x	x
Brc1csc(C=Nc2ccc3c(c2)OCCOCCOCCOCCO3)c1	-2.8	i	1	i	i	i	x	x	x	x
Cc1ccc(CNC(=O)CNS(=O)(=O)c2ccc(Br)s2)cc1	0.65	i	-4	i	i	i	x	x	x	x
Cc1ccc(F)cc1NCC(=O)Nc1ccc(Br)cc1	-0.19	i	-17	i	i	8*	70*	0.49	99%*	78%*
CCn1c(SCC(O)c2ccccc2)nnc1-c1ccccc1 (centres undefined)	0.28	i	-8	i	i	i	x	x	x	x
COc1ccc([N+](=O)[O-])c(S(=O)(=O)c2ccccc2)n1	-3.7	i	-8	i	i	i	x	x	x	x
COc1ccc(C2=CSC3=NCCN23)cc1Br	-0.68	i	-9	i	i	i	x	x	x	x
CNC(=O)C12CC3CC(C1)CC(c1ccc(C)cc1)(C3)C2	-0.69	i	-6	i	i	i	x	x	x	x
O=S(=O)(NCCNc1ncc(C(F)(F)F)cc1Cl)C(F)(F)F	-0.02	i	-14	i	i	6*	40*	0.47	i	i
COC(=O)c1ccc(N2CCN(C)CC2)c(NC(=O)c2ccc(Br)o2)c1	0.99	i	-11	i	i	i	x	x	x	x
CC(C)(C)C(=O)Nc1sc(-c2ccccc2)cc1C(=O)O	-0.35	i	-9	i	i	i	x	x	x	x
CCOC(=O)C1CCN(c2ncnc3c2c(-c2ccccc2)cn3-c2ccccc2)CC1	2.4	i	-22	i	i	9*	138*	0.4	104%*	+	KCNQ1 ephys val=i
